Experimental data as given in ChEMBL document CHEMBL2062435, “Synthesis and in vitro antibacterial activity of gemifloxacin derivatives containing a substituted benzyloxime moiety” (2012).

What was measured:
Type in all cases: functional
Escherichia coli [1] = test: Antimicrobial activity against Escherichia coli 10-3 after 18-24 hrs by two-fold serial dilution method
Method in brief: (§1)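 Agar-medium twofold serial dilution against Gram-positive and Gram-negative strains; MIC taken as the lowest compound concentration giving complete inhibition of bacterial growth after incubation at 35 °C for 18-24 h.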

Klebsiella pneumoniae [2] = test: Antimicrobial activity against Klebsiella pneumoniae 10-4 after 18-24 hrs by two-fold serial dilution method; method in brief: as §1
Escherichia coli [3] = test: Antimicrobial activity against Escherichia coli ATCC 25922 after 18-24 hrs by two-fold serial dilution method; method in brief: as §1
Enterococcus faecalis [4] = test: Antimicrobial activity against Enterococcus faecalis 10-6 after 18-24 hrs by two-fold serial dilution method; method in brief: as §1
Staphylococcus aureus [5] = test: Antimicrobial activity against Staphylococcus aureus ATCC […] after 18-24 hrs by two-fold serial dilution method; method in brief: as §1
Pseudomonas aeruginosa [6] = test: Antimicrobial activity against extended spectrum beta-lactamases-producing Pseudomonas aeruginosa 10-9 after 18-24 hrs by two-fold serial dilution method; method in brief: as §1
Staphylococcus aureus [7] = test: Antimicrobial activity against extended spectrum beta-lactamases-producing methicillin-resistant Staphylococcus aureus 10-11 after 18-24 hrs by two-fold serial dilution method
Method in brief: (§2)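 Agar twofold serial dilution MIC against clinical isolates. MIC was taken as the lowest concentration giving complete inhibition of bacterial growth after incubation at 35 °C for 18-24 h.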

Escherichia coli [8] = test: Antimicrobial activity against Escherichia coli 10-2 after 18-24 hrs by two-fold serial dilution method; method in brief: as §1
Pseudomonas aeruginosa [9] = test: Antimicrobial activity against Pseudomonas aeruginosa 10-12 after 18-24 hrs by two-fold serial dilution method; method in brief: as §1
[10] = system: Staphylococcus epidermidis; test: Antimicrobial activity against extended spectrum beta-lactamases-producing methicillin-sensitive Staphylococcus epidermidis 10-11 after 18-24 hrs by two-fold serial dilution method; method in brief: as §1
Enterococcus faecalis [11] = test: Antimicrobial activity against Enterococcus faecalis 10-7 after 18-24 hrs by two-fold serial dilution method; method in brief: as §1
Pseudomonas aeruginosa [12] = test: Antimicrobial activity against extended spectrum beta-lactamases-producing Pseudomonas aeruginosa 10-20 after 18-24 hrs by two-fold serial dilution method; method in brief: as §1
[13] = system: Staphylococcus epidermidis; test: Antimicrobial activity against extended spectrum beta-lactamases-producing methicillin-resistant Staphylococcus epidermidis 10-10 after 18-24 hrs by two-fold serial dilution method; method in brief: as §2
Escherichia coli [14] = test: Antimicrobial activity against extended spectrum beta-lactamases-producing Escherichia coli 10-4 after 18-24 hrs by two-fold serial dilution method; method in brief: as §1
Escherichia coli [15] = test: Antimicrobial activity against extended spectrum beta-lactamases-producing Escherichia coli 10-2 after 18-24 hrs by two-fold serial dilution method; method in brief: as §1
Pseudomonas aeruginosa [16] = test: Antimicrobial activity against extended spectrum beta-lactamases-producing Pseudomonas aeruginosa 10-15 after 18-24 hrs by two-fold serial dilution method; method in brief: as §1
Streptococcus pneumoniae [17] = test: Antimicrobial activity against extended spectrum beta-lactamases-producing Streptococcus pneumoniae 10-4 after 18-24 hrs by two-fold serial dilution method; method in brief: as §1
Pseudomonas aeruginosa [18] = test: Antimicrobial activity against extended spectrum beta-lactamases-producing Pseudomonas aeruginosa 10-5 after 18-24 hrs by two-fold serial dilution method; method in brief: as §1
Enterococcus faecium [19] = test: Antimicrobial activity against Enterococcus faecium 10-5 after 18-24 hrs by two-fold serial dilution method; method in brief: as §1
[20] = system: Staphylococcus epidermidis; test: Antimicrobial activity against extended spectrum beta-lactamases-producing methicillin-sensitive Staphylococcus epidermidis 10-13 after 18-24 hrs by two-fold serial dilution method; method in brief: as §1
Klebsiella pneumoniae [21] = test: Antimicrobial activity against extended spectrum beta-lactamases-producing Klebsiella pneumoniae 10-2 after 18-24 hrs by two-fold serial dilution method; method in brief: as §1
Staphylococcus aureus [22] = test: Antimicrobial activity against extended spectrum beta-lactamases-producing methicillin-resistant Staphylococcus aureus 10-15 after 18-24 hrs by two-fold serial dilution method; method in brief: as §2
Streptococcus pneumoniae [23] = test: Antimicrobial activity against extended spectrum beta-lactamases-producing Streptococcus pneumoniae 10-1 after 18-24 hrs by two-fold serial dilution method; method in brief: as §1
Klebsiella pneumoniae [24] = test: Antimicrobial activity against Klebsiella pneumoniae 10-3 after 18-24 hrs by two-fold serial dilution method; method in brief: as §1
Escherichia coli [25] = test: Antimicrobial activity against extended spectrum beta-lactamases-producing Escherichia coli 10-3 after 18-24 hrs by two-fold serial dilution method; method in brief: as §1
[26] = system: Staphylococcus epidermidis; test: Antimicrobial activity against extended spectrum beta-lactamases-producing methicillin-resistant Staphylococcus epidermidis 10-13 after 18-24 hrs by two-fold serial dilution method; method in brief: as §2
Enterococcus faecium [27] = test: Antimicrobial activity against Enterococcus faecium 10-9 after 18-24 hrs by two-fold serial dilution method; method in brief: as §1
Klebsiella pneumoniae [28] = test: Antimicrobial activity against extended spectrum beta-lactamases-producing Klebsiella pneumoniae 10-3 after 18-24 hrs by two-fold serial dilution method; method in brief: as §1
Klebsiella pneumoniae [29] = test: Antimicrobial activity against Klebsiella pneumoniae 10-2 after 18-24 hrs by two-fold serial dilution method; method in brief: as §1
Pseudomonas aeruginosa [30] = test: Antimicrobial activity against extended spectrum beta-lactamases-producing Pseudomonas aeruginosa 10-18 after 18-24 hrs by two-fold serial dilution method; method in brief: as §1
Staphylococcus aureus [31] = test: Antimicrobial activity against extended spectrum beta-lactamases-producing methicillin-sensitive Staphylococcus aureus 10-14 after 18-24 hrs by two-fold serial dilution method; method in brief: as §1
Klebsiella pneumoniae [32] = test: Antimicrobial activity against extended spectrum beta-lactamases-producing Klebsiella pneumoniae 10-1 after 18-24 hrs by two-fold serial dilution method; method in brief: as §1
Staphylococcus aureus [33] = test: Antimicrobial activity against extended spectrum beta-lactamases-producing methicillin-sensitive Staphylococcus aureus 10-13 after 18-24 hrs by two-fold serial dilution method; method in brief: as §1
Escherichia coli [34] = test: Antimicrobial activity against Escherichia coli 10-1 after 18-24 hrs by two-fold serial dilution method; method in brief: as §1
Enterococcus faecalis [35] = test: Antimicrobial activity against Enterococcus faecalis 10-5 after 18-24 hrs by two-fold serial dilution method; method in brief: as §1
[36] = system: Staphylococcus epidermidis; test: Antimicrobial activity against extended spectrum beta-lactamases-producing methicillin-sensitive Staphylococcus epidermidis 10-15 after 18-24 hrs by two-fold serial dilution method; method in brief: as §1

| SMILES | MIC (Escherichia coli [1]) [µg/mL] | MIC (Klebsiella pneumoniae [2]) [µg/mL] | MIC (Escherichia coli [3]) [µg/mL] | MIC (Enterococcus faecalis [4]) [µg/mL] | MIC (Staphylococcus aureus [5]) [µg/mL] | MIC (Pseudomonas aeruginosa [6]) [µg/mL] | MIC (Staphylococcus aureus [7]) [µg/mL] | MIC (Escherichia coli [8]) [µg/mL] | MIC (Pseudomonas aeruginosa [9]) [µg/mL] | MIC [10] [µg/mL] | MIC (Enterococcus faecalis [11]) [µg/mL] | MIC (Pseudomonas aeruginosa [12]) [µg/mL] | MIC [13] [µg/mL] | MIC (Escherichia coli [14]) [µg/mL] | MIC (Escherichia coli [15]) [µg/mL] | MIC (Pseudomonas aeruginosa [16]) [µg/mL] | MIC (Streptococcus pneumoniae [17]) [µg/mL] | MIC (Pseudomonas aeruginosa [18]) [µg/mL] | MIC (Enterococcus faecium [19]) [µg/mL] | MIC [20] [µg/mL] | also measured |
| --- | --- | --- | --- | --- | --- | --- | --- | --- | --- | --- | --- | --- | --- | --- | --- | --- | --- | --- | --- | --- | --- |
| COc1ccc(CO/N=C2\CN(c3nc4c(cc3F)c(=O)c(C(=O)O)cn4C3CC3)CC2CN)cc1OC.CS(=O)(=O)O (racemic) | 16 | > 128 | 0.06 | 2 | 0.03 | 8 | 0.5 | 8 | 0.03 | 2 | 1 | 0.06 | 0.5 | 2 | > 128 | 1 | 4 | 2 | 4 | 0.5 | MIC (Klebsiella pneumoniae [21]): > 128 µg/mL; MIC (Staphylococcus aureus [22]): 0.125 µg/mL; MIC (Streptococcus pneumoniae [23]): 0.5 µg/mL; MIC (Klebsiella pneumoniae [24]): 4 µg/mL; MIC (Escherichia coli [25]): 16 µg/mL; MIC [26]: 0.25 µg/mL; MIC (Enterococcus faecium [27]): 4 µg/mL; MIC (Klebsiella pneumoniae [28]): > 128 µg/mL; MIC (Klebsiella pneumoniae [29]): 128 µg/mL; MIC (Pseudomonas aeruginosa [30]): 4 µg/mL; MIC (Staphylococcus aureus [31]): 0.06 µg/mL; MIC (Klebsiella pneumoniae [32]): 64 µg/mL; MIC (Staphylococcus aureus [33]): 0.5 µg/mL; MIC (Escherichia coli [34]): 16 µg/mL; MIC (Enterococcus faecalis [35]): 0.5 µg/mL; MIC [36]: 4 µg/mL |
| COc1ccc(CO/N=C2\CN(c3nc4c(cc3F)c(=O)c(C(=O)O)cn4C3CC3)CC2CN)c(Cl)c1OC.CS(=O)(=O)O (racemic) | 16 | > 128 | 0.25 | 4 | 0.008 | 8 | 1 | 32 | 16 | 0.25 | 2 | 16 | 0.5 | 4 | > 128 | 32 | 0.06 | 16 | 4 | 0.03 | MIC (Klebsiella pneumoniae [21]): > 128 µg/mL; MIC (Staphylococcus aureus [22]): 0.25 µg/mL; MIC (Streptococcus pneumoniae [23]): 0.5 µg/mL; MIC (Klebsiella pneumoniae [24]): 8 µg/mL; MIC (Escherichia coli [25]): > 128 µg/mL; MIC [26]: 0.5 µg/mL; MIC (Enterococcus faecium [27]): 4 µg/mL; MIC (Klebsiella pneumoniae [28]): > 128 µg/mL; MIC (Klebsiella pneumoniae [29]): > 128 µg/mL; MIC (Pseudomonas aeruginosa [30]): 16 µg/mL; MIC (Staphylococcus aureus [31]): 0.015 µg/mL; MIC (Klebsiella pneumoniae [32]): > 128 µg/mL; MIC (Staphylococcus aureus [33]): 0.015 µg/mL; MIC (Escherichia coli [34]): > 128 µg/mL; MIC (Enterococcus faecalis [35]): 0.25 µg/mL; MIC [36]: 1 µg/mL |
| CS(=O)(=O)O.NCC1CN(c2nc3c(cc2F)c(=O)c(C(=O)O)cn3C2CC2)C/C1=N\OCc1cc2c(cc1Cl)OCO2 (racemic) | 16 | 128 | 0.25 | 8 | 0.015 | 8 | 2 | 16 | 8 | 0.25 | 4 | 4 | 2 | 8 | 128 | 32 | 2 | 8 | 8 | 8 | MIC (Klebsiella pneumoniae [21]): > 128 µg/mL; MIC (Staphylococcus aureus [22]): 1 µg/mL; MIC (Streptococcus pneumoniae [23]): 0.5 µg/mL; MIC (Klebsiella pneumoniae [24]): 8 µg/mL; MIC (Escherichia coli [25]): > 128 µg/mL; MIC [26]: 2 µg/mL; MIC (Enterococcus faecium [27]): 8 µg/mL; MIC (Klebsiella pneumoniae [28]): > 128 µg/mL; MIC (Klebsiella pneumoniae [29]): > 128 µg/mL; MIC (Pseudomonas aeruginosa [30]): 16 µg/mL; MIC (Staphylococcus aureus [31]): 0.06 µg/mL; MIC (Klebsiella pneumoniae [32]): > 128 µg/mL; MIC (Staphylococcus aureus [33]): 0.03 µg/mL; MIC (Escherichia coli [34]): > 128 µg/mL; MIC (Enterococcus faecalis [35]): 1 µg/mL; MIC [36]: 2 µg/mL |
| COc1cc(CO/N=C2\CN(c3nc4c(cc3F)c(=O)c(C(=O)O)cn4C3CC3)CC2CN)c([N+](=O)[O-])cc1OC.CS(=O)(=O)O (racemic) | 32 | > 128 | 0.25 | 16 | 0.015 | 16 | 2 | 8 | 16 | 2 | 2 | 32 | 1 | 4 | > 128 | 32 | 0.125 | 16 | 8 | 0.25 | MIC (Klebsiella pneumoniae [21]): > 128 µg/mL; MIC (Staphylococcus aureus [22]): 1 µg/mL; MIC (Streptococcus pneumoniae [23]): 1 µg/mL; MIC (Klebsiella pneumoniae [24]): 4 µg/mL; MIC (Escherichia coli [25]): > 128 µg/mL; MIC [26]: 1 µg/mL; MIC (Enterococcus faecium [27]): 16 µg/mL; MIC (Klebsiella pneumoniae [28]): > 128 µg/mL; MIC (Klebsiella pneumoniae [29]): > 128 µg/mL; MIC (Pseudomonas aeruginosa [30]): 16 µg/mL; MIC (Staphylococcus aureus [31]): 0.125 µg/mL; MIC (Klebsiella pneumoniae [32]): > 128 µg/mL; MIC (Staphylococcus aureus [33]): 0.125 µg/mL; MIC (Escherichia coli [34]): > 128 µg/mL; MIC (Enterococcus faecalis [35]): 0.125 µg/mL; MIC [36]: 8 µg/mL |
| CS(=O)(=O)O.NCC1CN(c2nc3c(cc2F)c(=O)c(C(=O)O)cn3C2CC2)C/C1=N\OCc1ccccc1 (racemic) | 8 | 128 | 0.03 | 4 | < 0.008 | 2 | 4 | 4 | 4 | 1 | 2 | 2 | 1 | 4 | 32 | 4 | 0.06 | 8 | 4 | 0.06 | MIC (Klebsiella pneumoniae [21]): 64 µg/mL; MIC (Staphylococcus aureus [22]): 0.5 µg/mL; MIC (Streptococcus pneumoniae [23]): 0.25 µg/mL; MIC (Klebsiella pneumoniae [24]): 2 µg/mL; MIC (Escherichia coli [25]): 32 µg/mL; MIC [26]: 1 µg/mL; MIC (Enterococcus faecium [27]): 8 µg/mL; MIC (Klebsiella pneumoniae [28]): 32 µg/mL; MIC (Klebsiella pneumoniae [29]): 32 µg/mL; MIC (Pseudomonas aeruginosa [30]): 1 µg/mL; MIC (Staphylococcus aureus [31]): 0.03 µg/mL; MIC (Klebsiella pneumoniae [32]): 32 µg/mL; MIC (Staphylococcus aureus [33]): 0.015 µg/mL; MIC (Escherichia coli [34]): 16 µg/mL; MIC (Enterococcus faecalis [35]): 1 µg/mL; MIC [36]: 8 µg/mL |
